Test results: ChEMBL document CHEMBL1141626, “Thiosemicarbazones active against Clostridium difficile” (2008)
Values after ≈ are worked out from the molar mass of the structure shown. Active and inactive are the calls of the source. No cut-off for these calls is given here.

Columns and labels:
Staphylococcus aureus [1] = experiment: Antimicrobial activity against methicillin-resistant Staphylococcus aureus E1 after 24 hrs; type: functional
Method in brief: (§1)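 MIC by dilution in nutrient broth. Anaerobic organisms were incubated in an anaerobic cabinet. Controls were the same organisms incubated without test compound.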

Cutibacterium acnes [2] = experiment: Antimicrobial activity against Propionibacterium acnes NCTC 737 after 48 hrs; type: functional; conditions: NCTC 737, 48 h; method in brief: as §1
Clostridioides difficile [3] = experiment: Antimicrobial activity against Clostridium difficile O27 after 48 hrs; type: functional
Method in brief: (§2)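 Anaerobes incubated in an anaerobic cabinet for broth MIC determination. Drug-free incubations of the same organisms served as controls. Value is the minimum inhibitory concentration.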

Staphylococcus aureus [4] = experiment: Antimicrobial activity against methicillin-resistant Staphylococcus aureus A1 after 24 hrs; type: functional; method in brief: as §1
Cutibacterium acnes [5] = experiment: Antimicrobial activity against Propionibacterium acnes C3 after 48 hrs; type: functional; method in brief: as §1
Staphylococcus aureus [6] = experiment: Antimicrobial activity against Staphylococcus aureus K1 after 24 hrs; type: functional; method in brief: as §1
Staphylococcus aureus [7] = experiment: Antimicrobial activity against methicillin-resistant Staphylococcus aureus C3 after 24 hrs; type: functional; method in brief: as §1
Cutibacterium acnes [8] = experiment: Antimicrobial activity against Propionibacterium acnes C5 after 48 hrs; type: functional; method in brief: as §1
[9] = test system: Staphylococcus epidermidis; experiment: Antimicrobial activity against Staphylococcus epidermidis NCTC 11047 after 24 hrs; type: functional; conditions: NCTC 11047, 24 h; method in brief: as §1
Clostridioides difficile [10] = experiment: Antimicrobial activity against Clostridium difficile Z229 after 48 hrs; type: functional; method in brief: as §2
[11] = test system: Staphylococcus epidermidis; experiment: Antimicrobial activity against Staphylococcus epidermidis 9 after 24 hrs; type: functional; method in brief: as §1
Clostridioides difficile [12] = experiment: Antimicrobial activity against Clostridium difficile NCTC 11204 after 48 hrs; type: functional; conditions: NCTC 11204, 48 h; method in brief: as §2
Staphylococcus aureus [13] = experiment: Antimicrobial activity against Staphylococcus aureus ATCC 6538 after 24 hrs; type: functional; conditions: ATCC 6538, 24 h; method in brief: as §1
Staphylococcus aureus [14] = experiment: Antimicrobial activity against Staphylococcus aureus H1 after 24 hrs; type: functional; method in brief: as §1
Cutibacterium acnes [15] = experiment: Antimicrobial activity against Propionibacterium acnes B5 after 48 hrs; type: functional; method in brief: as §2
Clostridioides difficile [16] = experiment: Antimicrobial activity against Clostridium difficile Z162 after 48 hrs; type: functional; method in brief: as §2
[17] = test system: Staphylococcus epidermidis; experiment: Antimicrobial activity against Staphylococcus epidermidis 4 after 24 hrs; type: functional; method in brief: as §1
[18] = test system: Trichophyton mentagrophytes; experiment: Antimicrobial activity against Trichophyton mentagrophytes; type: functional, organism-based
Escherichia coli = experiment: Antimicrobial activity against Escherichia coli; type: functional, organism-based
Candida albicans = experiment: Antimicrobial activity against Candida albicans; type: functional, organism-based
Bacillus subtilis = experiment: Antimicrobial activity against Bacillus subtilis; type: functional, organism-based
Streptococcus pyogenes = experiment: Antimicrobial activity against Streptococcus pyogenes; type: functional, organism-based
Staphylococcus aureus [19] = experiment: Antimicrobial activity against Micrococcus pyogenes; type: functional, organism-based

Structure (SMILES) | MIC (Staphylococcus aureus [1]) [µg/mL] | MIC (Cutibacterium acnes [2]) [µg/mL] | MIC (Clostridioides difficile [3]) [µg/mL] | MIC (Staphylococcus aureus [4]) [µg/mL] | MIC (Cutibacterium acnes [5]) [µg/mL] | MIC (Staphylococcus aureus [6]) [µg/mL] | MIC (Staphylococcus aureus [7]) [µg/mL] | MIC (Cutibacterium acnes [8]) [µg/mL] | MIC [9] [µg/mL] | MIC (Clostridioides difficile [10]) [µg/mL] | MIC [11] [µg/mL] | MIC (Clostridioides difficile [12]) [µg/mL] | MIC (Staphylococcus aureus [13]) [µg/mL] | MIC (Staphylococcus aureus [14]) [µg/mL] | MIC (Cutibacterium acnes [15]) [µg/mL] | MIC (Clostridioides difficile [16]) [µg/mL] | MIC [17] [µg/mL] | other results
CC(C)(C)NC(=S)N/N=C/C=C/c1ccc([N+](=O)[O-])o1 | > 256 | 16 (≈ 54 µM) | 64 (≈ 216 µM) | > 256 | 8 (≈ 27 µM) | 32 (≈ 108 µM) | > 256 | 16 (≈ 54 µM) | > 256 | 64 (≈ 216 µM) | > 256 | > 256 | > 256 | 64 (≈ 216 µM) | 32 (≈ 108 µM) | 128 (≈ 432 µM) | > 256 | 
CC(C)(C)NC(=S)N/N=C/C=C/c1ccco1 | > 256 | 64 (≈ 255 µM) | 64 (≈ 255 µM) | > 256 | 4 (≈ 15.9 µM) | > 256 | > 256 | 1 (≈ 3.98 µM) | > 256 | 64 (≈ 255 µM) | > 256 | > 256 | > 256 | > 256 | 64 (≈ 255 µM) | > 256 | > 256 | 
CN[C@H](CC(C)C)C(=O)N[C@H]1C(=O)N[C@@H](CC(N)=O)C(=O)N[C@H]2C(=O)N[C@H]3C(=O)N[C@H](C(=O)N[C@H](C(=O)O)c4cc(O)cc(O)c4-c4cc3ccc4O)[C@H](O)c3ccc(c(Cl)c3)Oc3cc2cc(c3O[C@@H]2O[C@H](CO)[C@@H](O)[C@H](O)[C@H]2O[C@H]2C[C@](C)(N)[C@H](O)[C@H](C)O2)Oc2ccc(cc2Cl)[C@H]1O [VANCOMYCIN] |  | 0.5 (≈ 0.345 µM) | 0.75 (≈ 0.518 µM) |  |  |  |  |  |  |  |  | 0.5 (≈ 0.345 µM) | 1.5 (≈ 1.04 µM) |  |  |  |  | 
CC(C)NC(=S)N/N=C/c1ccc([N+](=O)[O-])o1 | > 256 | 64 (≈ 250 µM) | 64 (≈ 250 µM) | > 256 | 32 (≈ 125 µM) | > 256 | > 256 | 64 (≈ 250 µM) | 64 (≈ 250 µM) | 128 (≈ 499 µM) | > 256 | > 256 | 64 (≈ 250 µM) | 128 (≈ 499 µM) | > 256 | > 256 | > 256 | 
CC(C)NC(=S)N/N=C/C=C/c1ccc([N+](=O)[O-])o1 | > 256 | 32 (≈ 113 µM) | 64 (≈ 227 µM) | > 256 | 32 (≈ 113 µM) | > 256 | > 256 | 64 (≈ 227 µM) | 64 (≈ 227 µM) | 64 (≈ 227 µM) | > 256 | > 256 | > 256 | 256 (≈ 907 µM) | 32 (≈ 113 µM) | > 256 | 64 (≈ 227 µM) | 
CNC(=S)N/N=C/C=C/c1ccco1 | > 256 | 32 (≈ 153 µM) | 64 (≈ 306 µM) | > 256 | 16 (≈ 76.5 µM) | > 256 | > 256 | 1 (≈ 4.78 µM) | > 256 | 128 (≈ 612 µM) | > 256 | > 256 | > 256 | > 256 | 32 (≈ 153 µM) | > 256 | 128 (≈ 612 µM) | 
CCNC(=S)N/N=C/C=C/c1ccco1 | > 256 | 16 (≈ 71.7 µM) | 64 (≈ 287 µM) | > 256 | 32 (≈ 143 µM) | > 256 | > 256 | 32 (≈ 143 µM) | > 256 | 64 (≈ 287 µM) | > 256 | > 256 | > 256 | > 256 | > 256 | > 256 | > 256 | 
CCNC(=S)N/N=C/c1ccc([N+](=O)[O-])o1 | 64 (≈ 264 µM) | 16 (≈ 66 µM) | 64 (≈ 264 µM) | 64 (≈ 264 µM) | 2 (≈ 8.26 µM) | 64 (≈ 264 µM) | 64 (≈ 264 µM) | 32 (≈ 132 µM) | 32 (≈ 132 µM) | 8 (≈ 33 µM) | 64 (≈ 264 µM) | 64 (≈ 264 µM) | 32 (≈ 132 µM) | 16 (≈ 66 µM) | 32 (≈ 132 µM) | 128 (≈ 528 µM) | 32 (≈ 132 µM) | Activity [18]: Active; Activity (Escherichia coli): Active; Activity (Candida albicans): Active; Activity (Bacillus subtilis): Active; Activity (Streptococcus pyogenes): Active; Activity (Staphylococcus aureus [19]): Active
CNC(=S)N/N=C/C=C/c1ccc([N+](=O)[O-])o1 | 64 (≈ 252 µM) | 16 (≈ 62.9 µM) | 32 (≈ 126 µM) | 64 (≈ 252 µM) | 1 (≈ 3.93 µM) | > 256 | 64 (≈ 252 µM) | 64 (≈ 252 µM) | 32 (≈ 126 µM) | 16 (≈ 62.9 µM) | 64 (≈ 252 µM) | 64 (≈ 252 µM) | 32 (≈ 126 µM) | 16 (≈ 62.9 µM) | 1 (≈ 3.93 µM) | 32 (≈ 126 µM) | 32 (≈ 126 µM) | 
CC(C)(C)NC(=S)N/N=C/c1ccc([N+](=O)[O-])o1 | > 256 | 64 (≈ 237 µM) | > 256 | > 256 | 16 (≈ 59.2 µM) | 64 (≈ 237 µM) | > 256 | 16 (≈ 59.2 µM) | 128 (≈ 474 µM) | 16 (≈ 59.2 µM) | > 256 | 128 (≈ 474 µM) | 64 (≈ 237 µM) | > 256 | 32 (≈ 118 µM) | 128 (≈ 474 µM) | > 256 | 
CNC(=S)N/N=C/c1ccc([N+](=O)[O-])o1 | 64 (≈ 280 µM) | 16 (≈ 70.1 µM) | 64 (≈ 280 µM) | 64 (≈ 280 µM) | 16 (≈ 70.1 µM) | 128 (≈ 561 µM) | > 256 | 64 (≈ 280 µM) | 16 (≈ 70.1 µM) | 64 (≈ 280 µM) | 128 (≈ 561 µM) | > 256 | 64 (≈ 280 µM) | 64 (≈ 280 µM) | 64 (≈ 280 µM) | > 256 | 32 (≈ 140 µM) | 
CC(C)NC(=S)N/N=C/C=C/c1ccco1 | > 256 | 32 (≈ 135 µM) | 64 (≈ 270 µM) | > 256 | 1 (≈ 4.21 µM) | > 256 | > 256 | 64 (≈ 270 µM) | > 256 | 128 (≈ 539 µM) | > 256 | > 256 | > 256 | > 256 | > 256 | > 256 | > 256 | 
